Laboratory results published in ChEMBL document CHEMBL1131263, “Substituted tetrahydropyrrolo[2,1-b]oxazol-5(6H)-ones and tetrahydropyrrolo[2,1-b]thiazol-5(6H)-ones as hypoglycemic agents” (1998).

Tests used:
[1] = lowest concentration at which glucose utilized was greater than or equal to 140% of control value tested in a glucose utilization L6 myocyte in vitro assay; type: functional, Rattus norvegicus
In short: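 Differentiated rat L6 myotubes (day 11 or 13 after plating) exposed 20 h to compound in serum-free DMEM with 15 mM glucose and 1% final DMSO. Tested in quadruplicate at 3, 10, 30, 100, 300 µM. Glucose left in the medium read by glucose oxidase. Value is the lowest concentration giving at least 40% more utilization than control.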

[2] = system: Mus musculus; experiment: In vivo lowering of blood glucose levels in diabetic obese ob/ob mice by measuring postprandial blood glucose level on day1 after 4 hours at 300 uM/kg oral dose; type: functional
In short: (§1)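 Adult male C57BL ob/ob mice, fed, grouped (6/group) and matched for blood glucose on day 0; mice under 150 mg/dL excluded. Oral dosing in the morning on days 1-3, vehicle 0.5% CMC with 0.2% Tween-80. Significance versus vehicle.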

[3] = system: Mus musculus; experiment: In vivo lowering of blood glucose levels in diabetic obese ob/ob mice, measuring postprandial blood glucose level on day 3 after 2 hours at 300 uM/kg oral dose; type: functional; in short: as §1
[4] = system: Mus musculus; experiment: In vivo lowering of blood glucose levels in diabetic obese ob/ob mice, measuring postprandial blood glucose level on day1 after 2 hours at 300 uM/kg oral dose; type: functional; in short: as §1
[5] = system: Mus musculus; experiment: In vivo lowering of blood glucose levels in diabetic obese ob/ob mice by measuring postprandial blood glucose level on day 3 after 4 hours at 300 uM/kg oral dose; type: functional; in short: as §1
[6] = system: Mus musculus; experiment: In vivo lowering of blood glucose levels in diabetic obese ob/ob mice by measuring postprandial blood glucose level on day 3 after 8 hours at 300 uM/kg oral dose; type: functional; in short: as §1

Compound	Lowest effective concentration for glucose utilization ≥140% of control [1] [µM]	Efficacy [2] [%]	Efficacy [3] [%]	Efficacy [4] [%]	Efficacy [5] [%]	Efficacy [6] [%]
O=C1CC[C@]2(c3ccc(Cl)cc3)OCCN12	>1000	7	23	21	28	11
O=C1CC[C@]2(c3ccc4ccccc4c3)O[C@H](COc3ccc(Cl)cc3)CN12	30	37	49	21	62	39
O=C1CC[C@]2(c3ccccc3)O[C@H](COc3ccc(Cl)cc3)CN12	100	45	18	3	-16	-28
O=C1CC[C@]2(c3ccc(F)cc3)O[C@H](COc3ccc(Cl)cc3)CN12	30	19	67	-2	60	38
CC(C)(O)c1cc(-c2ccc(Oc3ccccc3)cc2)no1	30	-2	61	6	60	55
O=C1CCC[C@]2(c3ccc(Oc4ccccc4)cc3)OCCN12	30	29	45	25	50	3
CS(=O)(=O)N1C[C@@H](COc2ccc(Cl)cc2)O[C@@H]1c1ccc(Cl)cc1	30	18	11	-10	55	22
OCc1cc(-c2ccc(Cl)cc2)no1	100	-1	61	-3	53	34
CC(=O)N1C[C@H](COc2ccc(Cl)cc2)O[C@@H]1c1ccc(Cl)cc1	100	0	42	10	54	54
O=C1CC[C@]2(c3ccc4c(c3)CCc3ccccc3-4)O[C@H](COc3ccc(Cl)cc3)CN12	30	38	51	31	56	45
O=C1CC[C@]2(c3ccc4oc5ccccc5c4c3)O[C@H](COc3ccc(Cl)cc3)CN12	30	-43	8	-25	16	7
O=C1CC[C@]2(c3ccc(Cl)cc3)S[C@H](COc3ccc(Cl)cc3)CN12	>300	14	-11	28	9	11
O=C1CC[C@]2(c3ccc(Cl)cc3)SCCN12	300	2	57	16	64	68
O=C1CC[C@]2(c3ccc(Cl)c(Cl)c3)OC(COc3ccc(Cl)cc3)CN12 (stereo not given in full)	10	36	70	0	80	78
O=C1CC[C@]2(c3ccc(Oc4ccccc4)cc3)O[C@H](COc3ccc(Cl)cc3)CN12	10	-6	2	-29	-25	-3
